From ChEMBL document CHEMBL1155080, “Alpha2-adrenoreceptors profile modulation. 4. From antagonist to agonist behavior” (J Med Chem, 2008)
Active and inactive are the calls of the source. The calls are words filed in the database; no cut-off is given here.

How the values were obtained:
[1] = target: T1, Alpha-2B adrenergic receptor (Homo sapiens, UniProt P18089); experiment: Displacement of [3H]RS79948-197 from human recombinant adrenergic alpha2B receptor expressed in CHO cells; format: cell-based
T1 sequence (P18089 whole entry): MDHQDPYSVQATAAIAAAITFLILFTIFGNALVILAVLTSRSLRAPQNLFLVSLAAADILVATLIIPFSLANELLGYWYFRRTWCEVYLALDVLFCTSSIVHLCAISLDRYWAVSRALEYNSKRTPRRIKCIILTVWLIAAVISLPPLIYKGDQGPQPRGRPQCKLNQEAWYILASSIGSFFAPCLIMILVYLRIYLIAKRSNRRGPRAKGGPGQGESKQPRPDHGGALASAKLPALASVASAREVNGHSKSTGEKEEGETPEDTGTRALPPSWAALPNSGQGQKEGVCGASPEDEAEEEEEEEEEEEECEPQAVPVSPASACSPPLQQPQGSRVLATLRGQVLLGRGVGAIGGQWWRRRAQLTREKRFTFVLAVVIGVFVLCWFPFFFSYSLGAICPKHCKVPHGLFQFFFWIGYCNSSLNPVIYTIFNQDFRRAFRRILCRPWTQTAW
Procedure, shortened: (§1)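 Competition binding on membranes from CHO cells stably expressing each human α2 subtype (1-3 pmol/mg receptor). Assay in 50 mM potassium phosphate, pH 7.4, with 5-10 µg protein. Eight competitor dilutions, 30 min at room temperature, then vacuum filtration and scintillation counting. IC50 by one-site nonlinear regression, converted with Cheng-Prusoff; mean ± SEM, 3-6 experiments.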

[2] = target: T1, Alpha-2B adrenergic receptor; experiment: (§2) Agonist activity at human recombinant adrenergic alpha2B receptor expressed in CHO cells; format: functional, cell-based
Procedure, shortened: (§3)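 Cytosensor microphysiometry. Stable CHO cells were seeded at 3 × 10⁵ cells/cup, grown 24 h at 37 °C/5% CO₂, then perfused with bicarbonate-free DMEM at 100 µL/min. Over 90 s pump cycles, pH was read for 20 s. Response is the peak acidification rate minus the mean of three pre-agonist readings. pEC50 is the concentration giving 50% of maximum; mean ± SEM, 3-6 experiments.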

[3] = target: T2, Alpha-2A adrenergic receptor (Homo sapiens) (UniProt P08913); experiment: Intrinsic activity at human recombinant adrenergic alpha2A receptor expressed in CHO cells assessed as stimulation of extracellular acidification relative to (-)-noradrenaline; format: cell-based
T2 sequence (whole entry): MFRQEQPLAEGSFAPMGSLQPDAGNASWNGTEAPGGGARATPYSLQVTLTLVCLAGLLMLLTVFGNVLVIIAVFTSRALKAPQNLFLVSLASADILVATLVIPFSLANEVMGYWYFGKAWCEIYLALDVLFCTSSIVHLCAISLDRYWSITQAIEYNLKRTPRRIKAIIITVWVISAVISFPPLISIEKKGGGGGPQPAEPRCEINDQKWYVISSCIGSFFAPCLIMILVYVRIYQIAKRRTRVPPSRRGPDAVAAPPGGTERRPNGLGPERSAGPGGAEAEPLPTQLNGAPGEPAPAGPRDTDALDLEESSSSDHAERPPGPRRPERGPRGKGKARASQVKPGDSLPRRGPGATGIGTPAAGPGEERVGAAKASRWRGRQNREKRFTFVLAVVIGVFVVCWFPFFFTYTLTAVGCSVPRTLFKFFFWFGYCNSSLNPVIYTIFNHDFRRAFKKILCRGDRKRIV
Procedure, shortened: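 Microphysiometry (Cytosensor) of extracellular acidification rate in CHO cells stably expressing human α2A. Cells were seeded at 3 × 10⁵ cells/cup and cultured 24 h at 37 °C, then perfused with bicarbonate-free DMEM at 100 µL/min, with agonist diluted into running medium. Response was taken as the maximum after agonist minus the mean of three pre-agonist readings. Emax is expressed as a fraction of (−)-noradrenaline (=1); 3–6 experiments.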

[4] = target: T3, Alpha-2B adrenergic receptor (Homo sapiens) (UniProt P18089); experiment: Intrinsic activity at human recombinant adrenergic alpha2B receptor expressed in CHO cells relative to (-)-noradrenaline; format: cell-based
T3 sequence (whole entry): T1 sequence (P18089 whole entry)
Procedure, shortened: (§4)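 Acidification rate was measured by Cytosensor microphysiometry in stably transfected CHO cells (3 × 10⁵ cells/cup, bicarbonate-free DMEM perfusion). Each response is the peak rate change minus the pre-agonist baseline. Emax from concentration-response curves is expressed as a fraction of the (-)-noradrenaline maximum, taken as 1; mean ± SEM, 3-6 experiments.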

[5] = target: T4, Alpha-2C adrenergic receptor (Homo sapiens) (UniProt P18825); experiment: Intrinsic activity at human recombinant adrenergic Alpha-2C receptor expressed in CHO cells assessed as stimulation of extracellular acidification relative to (-)-noradrenaline; format: cell-based; procedure, shortened: as §4
T4 sequence (whole entry): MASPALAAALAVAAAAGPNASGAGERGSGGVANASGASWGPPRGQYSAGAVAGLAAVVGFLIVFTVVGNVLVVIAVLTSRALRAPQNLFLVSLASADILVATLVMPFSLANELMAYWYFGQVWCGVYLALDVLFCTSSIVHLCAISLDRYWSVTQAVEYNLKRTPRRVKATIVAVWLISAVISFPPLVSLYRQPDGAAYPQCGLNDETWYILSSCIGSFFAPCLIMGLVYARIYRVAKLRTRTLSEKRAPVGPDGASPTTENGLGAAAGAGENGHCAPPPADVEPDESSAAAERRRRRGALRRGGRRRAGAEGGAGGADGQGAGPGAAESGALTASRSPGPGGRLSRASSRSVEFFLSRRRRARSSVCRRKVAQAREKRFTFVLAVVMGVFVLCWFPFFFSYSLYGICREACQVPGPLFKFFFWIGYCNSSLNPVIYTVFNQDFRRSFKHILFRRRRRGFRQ

[6] = target: T5, Alpha-2C adrenergic receptor (Homo sapiens, UniProt P18825); experiment: (§5) Agonist activity at human recombinant adrenergic Alpha-2C receptor expressed in CHO cells assessed as stimulation of extracellular acidification; format: functional, cell-based; procedure, shortened: as §3
T5 sequence (P18825 whole entry): T4 sequence (whole entry)

[7] = target: T6, Alpha-2A adrenergic receptor (Homo sapiens, UniProt P08913); experiment: (§6) Agonist activity at human recombinant adrenergic alpha2A receptor expressed in CHO cells assessed as stimulation of extracellular acidification; format: functional, cell-based
T6 sequence (P08913 whole entry): T2 sequence (whole entry)

[8] = target: T6, Alpha-2A adrenergic receptor; experiment: Displacement of [3H]RS79948-197 from human recombinant adrenergic alpha2A receptor expressed in CHO cells; format: cell-based; procedure, shortened: as §1
[9] = target: T5, Alpha-2C adrenergic receptor; experiment: Displacement of [3H]RS79948-197 from human recombinant adrenergic Alpha-2C receptor expressed in CHO cells; format: cell-based; procedure, shortened: as §1
[10] = target: T4, Alpha-2C adrenergic receptor (Homo sapiens); experiment: Antagonist activity at human recombinant adrenergic Alpha-2C receptor expressed in CHO cells; format: functional, cell-based
Procedure, shortened: (§7)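 Clonidine-curve shift measured by Cytosensor microphysiometry of extracellular acidification in CHO cells stably expressing the individual human α2 subtype. Cells were seeded at 3 × 10⁵ cells/cup for 24 h at 37 °C/5% CO₂ and perfused with bicarbonate-free DMEM at 100 µL/min. A control clonidine concentration-response curve was run, then antagonist was applied ≥30 min before a repeat curve. Kb = M/(EC50 ratio − 1), reported as pKb; 3–6 experiments.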

[11] = target: T2, Alpha-2A adrenergic receptor (Homo sapiens); experiment: Antagonist activity at human recombinant adrenergic alpha2A receptor expressed in CHO cells; format: functional, cell-based; procedure, shortened: as §7
[12] = target: T3, Alpha-2B adrenergic receptor (Homo sapiens); experiment: Antagonist activity at human recombinant adrenergic alpha2B receptor expressed in CHO cells; format: functional, cell-based; procedure, shortened: as §7
[13] = target: T3, Alpha-2B adrenergic receptor (Homo sapiens); experiment: as §2; format: functional, cell-based; procedure, shortened: as §3
[14] = target: T4, Alpha-2C adrenergic receptor (Homo sapiens); experiment: as §5; format: functional, cell-based; procedure, shortened: as §3
[15] = target: T2, Alpha-2A adrenergic receptor (Homo sapiens); experiment: as §6; format: functional, cell-based

Structure (SMILES)	Ki [1]	EC50 [2]	Intrinsic activity [3]	Intrinsic activity [4]	Intrinsic activity [5]	EC50 [6]	EC50 [7]	Ki [8]	Ki [9]	pKb [10]	pKb [11]	pKb [12]	Activity [13]	Activity [14]	Activity [15]
CC(Oc1ccccc1/C=N/O)C1=NCCN1 (stereo unspecified)	708 nM	3980 nM	0.8	0.5	0.85	126 nM	501 nM	288 nM	912 nM	–	–	–	–	–	–
c1ccc2c(c1)OCC(C1=NCCN1)O2 (stereo unspecified)	–	–	–	–	–	–	–	–	–	7.92	7.73	7.16	–	–	–
c1ccc(-c2ccc3c(c2)OC(C2=NCCN2)CO3)cc1 (stereo unspecified)	1000 nM	–	–	–	–	–	–	398 nM	1260 nM	–	–	–	inactive	inactive	inactive
c1ccc(OC(C2=NCCN2)c2ccccc2)cc1 (stereo unspecified)	47.9 nM	–	–	–	–	–	–	93.3 nM	64.6 nM	6.9	6.1	6.04	–	–	–
C=CCc1ccccc1OC(C)C1=NCCN1 (stereo unspecified) [ALLYPHENYLINE]	339 nM	–	–	–	0.9	50.1 nM	–	–	85.1 nM	–	7.4	–	inactive	–	inactive
c1ccc(-c2ccc3c(c2)OCC(C2=NCCN2)O3)cc1 (stereo unspecified)	1660 nM	–	–	–	–	–	–	282 nM	1580 nM	–	–	–	inactive	inactive	inactive
CC(Oc1ccccc1C1CCCCC1)C1=NCCN1 (stereo unspecified)	191 nM	200 nM	0.6	0.7	0.8	20.9 nM	79.4 nM	74.1 nM	77.6 nM	–	–	–	–	–	–
CC(Oc1ccccc1/C=N/OCc1ccccc1)C1=NCCN1 (stereo unspecified)	871 nM	31600 nM	–	0.8	0.5	3550 nM	–	214 nM	676 nM	–	–	–	–	–	inactive
CC(Oc1ccccc1)C1=NCCN1 (stereo unspecified)	166 nM	–	–	–	–	–	–	26.9 nM	263 nM	6.85	7.01	6.2	–	–	–
COC1(C2=NCCN2)COc2cccc(-c3ccccc3)c2O1 (stereo unspecified)	1070 nM	–	–	–	–	–	–	126 nM	245 nM	–	–	–	inactive	inactive	inactive
c1ccc(-c2ccccc2OC(C2=NCCN2)c2ccccc2)cc1 (stereo unspecified)	955 nM	–	0.45	–	0.7	776 nM	1000 nM	240 nM	204 nM	–	–	–	inactive	–	–
c1ccc(-c2cccc3c2OC(C2=NCCN2)CO3)cc1 (stereo unspecified)	479 nM	22400 nM	–	0.45	0.4	3160 nM	–	240 nM	692 nM	–	–	–	–	–	inactive
c1ccc(-c2cccc3c2OCC(C2=NCCN2)O3)cc1 (stereo unspecified)	1070 nM	12600 nM	–	0.7	0.75	794 nM	–	724 nM	832 nM	–	–	–	–	–	inactive
CO/N=C/c1ccccc1OC(C)C1=NCCN1 (stereo unspecified)	1200 nM	–	–	–	0.55	501 nM	–	661 nM	3090 nM	–	–	–	inactive	–	inactive
COC(C)(Oc1ccccc1-c1ccccc1)C1=NCCN1 (stereo unspecified)	–	–	–	–	–	–	–	–	–	–	–	–	inactive	inactive	inactive
COC1(C2=NCCN2)COc2c(cccc2-c2ccccc2)O1 (stereo unspecified)	–	15800 nM	–	0.5	–	–	–	257 nM	–	–	–	–	–	inactive	inactive
CCO/N=C/c1ccccc1OC(C)C1=NCCN1 (stereo unspecified)	447 nM	–	–	–	0.45	1000 nM	–	417 nM	339 nM	–	–	–	inactive	–	inactive
CC(Oc1ccccc1C1CCCC1)C1=NCCN1 (stereo unspecified)	191 nM	501 nM	0.65	0.7	0.75	10 nM	63.1 nM	50.1 nM	26.9 nM	–	–	–	–	–	–
